Only some compounds are listed: those with a hit (about 2.4% of all), similar ones and a draw of the others.
Myeloid diff 2: compounds promoting myeloid differentiation | ER-HoxA9 myeloid progenitors, lysozyme-GFP differentiation, flow cytometry | calls only at 10 µM | 360,000 tested, 1% active | AID 624256;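 active = normalized GFP-positive differentiation at or above the plate's own cutoff, the solvent-only control mean plus 3 SD; inconclusive = no clear call, values can overlap the other calls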;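 also: cells exposed to compound for four days before flow analysis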
MT1-MMP act inh: MT1-MMP (human) activation inhibition; P50281; HT1080 RFP-PRO-GFP cells, GFP/RFP ratio fluorescence, overnight; percent of plate control window, DMSO zero; GFP/RFP ratio change, % at 20 µM; 360,000 tested, 0.061% active;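 active = GFP/RFP ratio change of at least 30% with cell ATP level not reduced by more than half and red fluorescence within 50% of control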
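Material – HT1080 RFP-PRO-GFP cells · Control set – DMSO wells and RFP-L50D-GFP cells · Incubation – overnight cell settling, then overnight compound exposure, 37 °C, 5% CO2 · Compound dosing – single-point 20 µM compound, 1% DMSO · Read-out – GFP/RFP fluorescence ratio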
DAGLB inhibitor: blocks human DAGLB lipase activity. Q8NCG7. HEK293T DAGLB membrane lysate, EnzChek fluorogenic substrate. AID 504411. 340,000 tested, 0.059% active. inhibition, % at 5.17 µM; in the data active = inhibition above about 34%;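 also: 0% = enzyme with vehicle and 100% = wells lacking enzyme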
Target sequence (Q8NCG7 whole entry, looked up): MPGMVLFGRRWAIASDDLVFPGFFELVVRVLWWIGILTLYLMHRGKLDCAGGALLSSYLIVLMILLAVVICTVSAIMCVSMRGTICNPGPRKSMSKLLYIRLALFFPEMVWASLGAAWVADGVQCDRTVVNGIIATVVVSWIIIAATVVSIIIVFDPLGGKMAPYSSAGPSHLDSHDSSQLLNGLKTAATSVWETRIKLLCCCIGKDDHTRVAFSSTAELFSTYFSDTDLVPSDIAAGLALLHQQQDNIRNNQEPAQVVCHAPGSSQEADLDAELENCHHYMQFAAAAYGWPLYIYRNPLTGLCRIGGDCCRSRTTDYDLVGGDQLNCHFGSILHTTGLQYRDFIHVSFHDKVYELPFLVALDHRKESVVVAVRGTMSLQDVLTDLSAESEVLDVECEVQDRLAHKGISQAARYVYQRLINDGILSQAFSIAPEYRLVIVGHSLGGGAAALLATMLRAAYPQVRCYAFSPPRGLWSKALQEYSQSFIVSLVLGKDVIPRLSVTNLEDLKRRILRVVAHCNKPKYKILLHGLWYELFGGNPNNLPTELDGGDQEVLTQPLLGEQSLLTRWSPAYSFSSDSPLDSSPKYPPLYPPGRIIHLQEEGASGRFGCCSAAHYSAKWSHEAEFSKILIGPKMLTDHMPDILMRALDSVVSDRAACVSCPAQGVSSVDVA
SENP1 inh: blocks the human SENP1 SUMO protease catalytic domain; Q9P0U3; recombinant SENP1 catalytic domain, CyPet-SUMO1-YPet FRET cleavage; inhibition, % at 10 µM; 360,000 tested, 0.21% active; AID 624204;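 active = inhibition at least 30% at 10 µM, raw YFP signal under a set limit, fluorescence ratio 0.5 to 1.5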;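 also: 0% = enzyme with DMSO and 100% = no enzyme wells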
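Test system: hSENP1 catalytic domain, recombinant; Amount: 20 pM final SENP1 enzyme; Medium: Tris pH 8 buffer plus EDTA, NaCl, BME, BSA, NP40, catalase; Schedule: 50 min enzyme reaction, room temperature, light-protected; Technique: FRET fluorescence in CFP and YFP emission channels; Controls: no-enzyme wells low, DMSO-plus-enzyme wells high control.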
beta cell repl: induces beta-cell replication in MIN6 cells; MIN6 cells proliferation, ATPlite luminescence, 48 h; cells starved in 0.2% serum; 100% = growth in 10% serum; proliferation, % at 10 µM; 330,000 tested, 0.29% active; AID 2380;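 active = compounds whose signal lies at least 3.5 SD above the mean of all wells on their plate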;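 also: 0% = DMSO-treated cells in low-serum medium and 100% = 10% serum control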
CendR NRP1 mod: modulators of CendR peptide binding to human neuropilin-1; AID 602438; 360,000 tested, 0.85% active; inhibition, % at 25 µM; FAM-RPARPAR peptide binding to NRP-1, fluorescence polarization;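 active = inhibition or corrected inhibition above about 18%, plus a signal ratio from 0.5 to 1.5, limit read from the data, passing the limit was not always enough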
* = called active by the depositor; i = inactive; ? = inconclusive; . = no result shown; + = active, no number.

SMILES	Myeloid diff 2	MT1-MMP act inh	DAGLB inhibitor	SENP1 inh	beta cell repl	CendR NRP1 mod
Cc1ccc2c(c1)c(C)c(C)n2CC(O)Cn1nnc2ccccc21 (stereo unspecified)	+	4	-1	1	-2	-58
Cc1ccc(C(=O)N2CC(=O)NC(=O)C2)cc1	i	1	-1	3	-1	1
CC(=O)Nc1ccc(-c2csc(NCc3ccco3)n2)cc1	i	-4	-1	-1	-3	12
COc1cccc(NC(=O)CSc2ccc3nnc(CCNC(=O)c4ccccc4)n3n2)c1	i	-3	0	2	-2	20*
COc1ccccc1-c1c(NC(=O)c2ccco2)n(-c2ccccc2)nc(C)c1=O	.	.	.	.	-2	.
Cc1nc(N)nc(N)c1Oc1ccc(Cl)cc1	+	1	-4	0	.	1
CCCn1nnnc1SCC(=O)N1C(C)CCCC1C (stereo unspecified)	i	-1	0	3	1	22*
O=C(c1ccc(Cl)cc1)C1CCN(C(=O)c2ccccc2)CC1	i	-1	-1	-1	1	17
O=C(C1CCCN(Cc2ccccc2)C1)N1CCc2ccccc2C1 (stereo unspecified)	i	1	1	3	3	-13
CC1(C)N=C(N)N=C(N)N1c1ccc(F)cc1F	+	4	-3	4	1	16
Clc1ccc2nncn2n1	i	0	1	2	0	9
CCCCCCn1cc(CN2CC(N3CCN(C4CCN(C)CC4)CC3)CS2(=O)=O)nn1 (stereo unspecified)	i	3	.	1	.	7
COC(=O)[C@@]12C[C@@H](CC(=O)NCCCCc3ccccc3)C(=O)N(Cc3ccc4c(c3)OCO4)C1=CCC(C)(C)C2	+	-9	.	3	.	-2
O=C(NCc1ccccn1)c1ccc(NS(=O)(=O)c2ccccc2)cc1	i	0	0	-1	1	22*
CCOC(=O)C1C(=O)C=C(c2ccc(C)cc2)CC1c1ccccc1 (stereo unspecified)	i	-2	-9	-2	1	5
Cn1c(SCc2cccc(Cl)c2)nc(C(F)(F)F)cc1=O	i	-1	-9	1	-4	2
C#Cc1ccc([C@H]2C=C(C(=O)NCc3nc4ccccc4[nH]3)O[C@@H](OCC)[C@@H]2CCCO)cc1	i	3	-4	0	-3	4
COc1ccc(-c2ccc3nnc(SCC(N)=O)n3n2)cc1	i	0	2	1	-2	-1
Cc1cnc(C=NNC(N)=S)c2cccc(N)c12	.	3	-5	27	.	26*
CCOc1ccc(Cn2nnc(-c3ccc(S(C)(=O)=O)cc3)n2)cc1OCC	i	-1	-1	-1	-2	-2
Cc1nc2ncnn2c(N2CCN(C(=O)c3cccc(F)c3)CC2)c1C	i	0	0	1	0	26*
Cc1cc(N2CCN(C(C(=O)NC3CCCC3)c3ccc(-c4ccccc4)cc3)CC2)c2ccccc2n1 (stereo unspecified)	i	-5	.	2	.	20
C=Cc1ccc(Cn2c(C)c(C(=O)NCc3ccc(C#N)cc3)sc2=O)cc1	i	1	.	4	.	-1
COc1ccc(OCC(NS(=O)(=O)c2ccc(-n3cnnn3)cc2)C(C)C)cc1 (stereo unspecified)	i	0	2	1	-4	-2
CCCCOc1ccc(C(=O)NCC(=O)NCC(c2ccc(OC)cc2)N2CCOCC2)cc1 (stereo unspecified)	i	2	2	0	1	-13
SMILES	Myeloid diff 2	MT1-MMP act inh	DAGLB inhibitor	SENP1 inh	beta cell repl	CendR NRP1 mod
O=C1N[C@H]2CC=C[C@H]2N(Cc2cccs2)c2ccccc21	i	2	-5	-2	.	0
COc1nc(-c2ccccc2)cc(-c2ccc3c(c2)OCO3)c1C#N	+	-10	1	0	0	6
CN(C)c1ccc(-c2cc([C@H]3[C@@H]4C=CCC[C@@]4(C)C(=O)N3Cc3ccccc3)ccc2F)cc1	i	-5	-6	48*	-8	-5
CCC1(c2ccc(F)cc2)NC(=O)N(CC(=O)N2CCN(S(=O)(=O)c3ccc(Cl)cc3)CC2)C1=O (stereo unspecified)	i	2	1	0	6	-5
COc1cccc(CC2(CO)CCN(CC3=CC[C@H]4C[C@@H]3C4(C)C)CC2)c1	i	-1	-2	-1	-2	6
CC(C)OC(=O)NCCOC(=O)Nc1cccc(Cl)c1	i	3	-4	2	-5	9
CCOC(=O)c1cc(-c2ccccc2)sc1NC(=O)C(C)C	i	-5	-13	1	1	4
CCOc1ccc(/C=N/OCC(=O)Nc2ccc3c(c2)OCO3)cc1	i	0	-12	-1	0	32*
O=C1C(O)CC2c3ccccc3CC3(CCCC3)N12 (stereo unspecified)	+	-11	4	-28	-3	1
COCCN(C(=O)CSc1nc2ccc(C)cc2[nH]1)c1c(N)n(Cc2ccccc2)c(=O)[nH]c1=O	+	0	1	-1	1	5
N#CCc1ccc(C(=O)c2ccccc2F)s1	+	1	0	0	1	-9
Cc1nc(N)nc(N(C)c2ccccc2)c1Br	i	5	-1	3	.	0
COc1ccc(-c2cn3cc(C(F)(F)F)cc(Cl)c3n2)cc1	+	5	-4	3	-4	0
COc1ccc2c(c1)C(SCC(=O)NCCc1ccc(Cl)cc1)CC(C)(C)O2 (stereo unspecified)	+	-5	-11	-3	-4	-23
CCN(CC)C(=O)c1nc[nH]c1C(=O)N1CCN(c2ccccc2)CC1	i	0	-1	0	4	30*
CCOc1cccc(-c2c(C(=O)N/N=C/c3sccc3C)nnn2-c2nonc2N)c1	i	-15	-5	1	2	2
CCCS(=O)(=O)c1nc(S(=O)(=O)c2ccc(C)cc2)c(N2CCCC2)s1	i	-10	-1	2	-1	19*
O=C(O)c1ccc2c(=O)n3c(nc2c1)/C(=C/c1ccccc1Br)CC3	i	1	1	0	1	-9
Cc1ccc(NC(=O)CCCc2nc3ccccc3s2)c(O)c1	i	8	-1	2	-4	-13
O=C(Cc1ccccc1[N+](=O)[O-])NCCC1=CCCCC1	+	3	-4	0	5	-3
O=C(c1cccc(F)c1)N1CCC2(CC1)NCCc1[nH]cnc12	+	-5	-1	1	-3	6
Cc1ccc(C2=NS(=O)(=O)N(C)C(C(=O)NC3CCCC3)=C2)cc1	i	5	-3	-1	-4	-3
CN1C(=O)CC2(C)C1=CCc1scnc12 (stereo unspecified)	i	2	.	0	.	19*
Cc1cccc2cc3c(N)c(C(=O)N4CCOCC4)sc3nc12	?	-5	3	42*	-1	-14

Screening results: PubChem BioAssay, several laboratories
